Experiment [1] addresses T1, Toll-like receptor 7 (Homo sapiens) (UniProt Q9NYK1).
T1 sequence (whole entry): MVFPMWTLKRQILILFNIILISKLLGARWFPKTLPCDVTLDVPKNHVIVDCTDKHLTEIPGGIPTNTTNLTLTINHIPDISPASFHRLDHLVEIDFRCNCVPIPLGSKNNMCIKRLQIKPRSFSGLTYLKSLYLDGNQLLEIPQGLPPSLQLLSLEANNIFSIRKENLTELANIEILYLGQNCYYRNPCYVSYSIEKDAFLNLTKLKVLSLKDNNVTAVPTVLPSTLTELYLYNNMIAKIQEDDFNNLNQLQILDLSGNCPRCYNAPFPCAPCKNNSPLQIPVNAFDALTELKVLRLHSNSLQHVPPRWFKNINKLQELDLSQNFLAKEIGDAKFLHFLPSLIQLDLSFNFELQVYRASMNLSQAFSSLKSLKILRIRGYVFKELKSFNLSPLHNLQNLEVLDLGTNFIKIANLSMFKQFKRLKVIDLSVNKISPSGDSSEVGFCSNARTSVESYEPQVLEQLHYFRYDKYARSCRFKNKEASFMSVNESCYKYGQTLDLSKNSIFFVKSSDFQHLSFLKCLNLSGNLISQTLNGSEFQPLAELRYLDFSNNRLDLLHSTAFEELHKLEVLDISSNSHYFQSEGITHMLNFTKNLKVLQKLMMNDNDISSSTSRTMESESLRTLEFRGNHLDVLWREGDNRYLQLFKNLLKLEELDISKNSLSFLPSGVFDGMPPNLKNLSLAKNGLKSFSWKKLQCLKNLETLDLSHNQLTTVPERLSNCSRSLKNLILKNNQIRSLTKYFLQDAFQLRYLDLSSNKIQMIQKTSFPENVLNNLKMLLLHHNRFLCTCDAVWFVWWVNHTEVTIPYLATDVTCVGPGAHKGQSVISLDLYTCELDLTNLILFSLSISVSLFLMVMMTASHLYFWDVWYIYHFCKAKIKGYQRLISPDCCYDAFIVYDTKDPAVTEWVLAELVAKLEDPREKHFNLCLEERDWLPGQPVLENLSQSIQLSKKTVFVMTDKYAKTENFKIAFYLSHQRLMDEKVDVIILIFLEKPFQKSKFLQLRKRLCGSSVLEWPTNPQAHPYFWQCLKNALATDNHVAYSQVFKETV
Nature of the experiment: Activation of human TLR7 expressed in HEK293XL assessed as fold induction of NF-kappaB activity at 50 ug/ml after 18 hrs by reporter gene assay relative to control. Put shortly: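 HEK293 cells stably expressing human TLR7 or TLR8, transiently transfected with SEAP reporter plasmid; medium replaced, SIMRA compounds added, 18 h incubation. Supernatant SEAP measured by QuantiBlue; expressed as fold increase in NF-κB activity over PBS control. Tabulated data at 50 μg/mL, representative of three independent experiments.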
(In general: A reporter such as luciferase makes a cellular process visible.)

The subject of experiment [2] is PBMC. Briefly: Immunomodulatory activity in human PBMC assessed as induction of TNFalpha at 100 ug/ml after 24 hrs. It is filed as functional, cell-based. The essentials:
(§1)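 Human PBMCs plated at 5 × 10^6 cells/mL; compounds dissolved in PBS added at various concentrations, 37 °C for 24 h. Supernatant cytokines/chemokines quantified with human Luminex multiplex kit.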

For experiment [3], the system named is PBMC. Briefly: Immunomodulatory activity in human PBMC assessed as induction of IL12 at 100 ug/ml after 24 hrs. The class given is functional, cell-based. Put shortly: as §1
Experiment [4] concerns the target T2, Toll-like receptor 9 (Mus musculus) (UniProt Q9EQU3).
T2 sequence (whole entry): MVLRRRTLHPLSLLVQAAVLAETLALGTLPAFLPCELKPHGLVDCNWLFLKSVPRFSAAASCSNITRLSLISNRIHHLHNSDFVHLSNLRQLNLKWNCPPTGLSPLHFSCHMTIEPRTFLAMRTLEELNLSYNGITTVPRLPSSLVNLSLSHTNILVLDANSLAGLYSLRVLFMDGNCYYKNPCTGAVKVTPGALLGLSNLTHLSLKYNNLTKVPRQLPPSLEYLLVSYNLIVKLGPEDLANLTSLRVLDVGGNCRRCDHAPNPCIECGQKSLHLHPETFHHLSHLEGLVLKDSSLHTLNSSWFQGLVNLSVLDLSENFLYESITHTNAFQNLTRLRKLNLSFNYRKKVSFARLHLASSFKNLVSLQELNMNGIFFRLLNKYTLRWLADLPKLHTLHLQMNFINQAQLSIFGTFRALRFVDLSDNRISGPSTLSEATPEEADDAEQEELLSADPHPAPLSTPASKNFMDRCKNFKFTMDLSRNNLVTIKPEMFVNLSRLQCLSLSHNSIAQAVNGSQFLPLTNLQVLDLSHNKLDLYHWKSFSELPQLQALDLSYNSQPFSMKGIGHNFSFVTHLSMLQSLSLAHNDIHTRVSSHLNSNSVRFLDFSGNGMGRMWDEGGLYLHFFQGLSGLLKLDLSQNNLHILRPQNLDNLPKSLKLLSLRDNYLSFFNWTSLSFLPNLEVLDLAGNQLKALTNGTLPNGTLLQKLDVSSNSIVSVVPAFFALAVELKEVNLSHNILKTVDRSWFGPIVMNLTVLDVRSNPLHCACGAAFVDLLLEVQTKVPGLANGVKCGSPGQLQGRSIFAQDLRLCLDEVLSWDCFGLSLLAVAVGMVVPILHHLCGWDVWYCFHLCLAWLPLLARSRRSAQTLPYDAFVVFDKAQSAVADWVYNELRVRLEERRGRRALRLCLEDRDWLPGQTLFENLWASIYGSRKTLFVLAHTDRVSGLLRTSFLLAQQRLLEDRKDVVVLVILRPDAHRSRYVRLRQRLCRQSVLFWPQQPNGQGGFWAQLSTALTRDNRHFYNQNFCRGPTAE
Nature of the experiment: Activation of mouse TLR9 expressed in HEK293 assessed as induction of NF-kappaB activity reporter gene assay. It is filed as cell-based.

Experiment [5] relates to Splenocyte. Nature of the experiment: Immunomodulatory activity in C57BL/6 mouse splenocytes bearing TLR7 receptor assessed as IL6 release at 100 ug/ml after 24 hrs by ELISA. It is filed as functional, cell-based. The essentials: (§2)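 C57BL/6 splenocytes in RPMI 1640 with 10% FBS, penicillin/streptomycin, 2 mM L-glutamine, plated at 5 × 10^6 cells/mL; compounds in PBS added, 37 °C for 24 h. Supernatant IL-12 and IL-6 by ELISA; representative of three independent experiments.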

Experiment [6] has as its system Splenocyte. Briefly: Immunomodulatory activity in C57BL/6 mouse splenocytes bearing TLR7 receptor assessed as IL12 release at 100 ug/ml after 24 hrs by ELISA. It is filed as functional, cell-based. The essentials: as §2
On the technique in general: ELISA stands for enzyme-linked immunosorbent assay.

Molecules are shown by their SMILES. Active and inactive are the calls of the source. The rule behind the calls is not given here.

Drawing on ChEMBL document CHEMBL1154352, “Toll-like receptor 7 selective synthetic oligoribonucleotide agonists: synthesis and structure-activity relationship studies” (J Med Chem, 2009), this text covers fold change (FC) and Activity for two compounds.

Turning to `Nc1ccn([C@@H]2O[C@H](COP(=O)(S)O[C@H]3[C@@H](O)[C@H](n4cnc5c(N)ncnc54)O[C@@H]3COP(=O)(S)O[C@H]3[C@@H](O)[C@H](n4ccc5c(=O)[nH]c(N)nc54)O[C@@H]3COP(=O)(S)O[C@H]3[C@@H](O)[C@H](n4ccc(=O)[nH]c4=O)O[C@@H]3COP(=O)(S)O[C@H]3[C@@H](O)[C@H](n4ccc5c(=O)[nH]c(N)nc54)O[C@@H]3COP(=O)(S)O[C@H]3[C@@H](O)[C@H](n4cnc5c(N)ncnc54)O[C@@H]3COP(=O)(S)O[C@H]3[C@@H](O)[C@H](n4cnc5c(N)ncnc54)O[C@@H]3CO)[C@@H](OP(=O)(S)OC[C@H]3O[C@@H](n4ccc5c(=O)[nH]c(N)nc54)[C@H](O)[C@@H]3OP(=O)(S)OC[C@H]3O[C@@H](n4ccc(N)nc4=O)[C@H](O)[C@@H]3OP(=O)(S)OC[C@H]3O[C@@H](n4ccc(=O)[nH]c4=O)[C@H](O)[C@@H]3OP(=O)(S)OC[C@H]3O[C@@H](n4ccc(=O)[nH]c4=O)[C@H](O)[C@@H]3OP(=O)(S)OCC(O)COP(=O)(S)O[C@H]3[C@@H](O)[C@H](n4ccc(=O)[nH]c4=O)O[C@@H]3COP(=O)(S)O[C@H]3[C@@H](O)[C@H](n4ccc(=O)[nH]c4=O)O[C@@H]3COP(=O)(S)O[C@H]3[C@@H](O)[C@H](n4ccc(N)nc4=O)O[C@@H]3COP(=O)(S)O[C@H]3[C@@H](O)[C@H](n4ccc5c(=O)[nH]c(N)nc54)O[C@@H]3COP(=O)(S)O[C@H]3[C@@H](O)[C@H](n4ccc(N)nc4=O)O[C@@H]3COP(=O)(S)O[C@H]3[C@@H](O)[C@H](n4cnc5c(N)ncnc54)O[C@@H]3COP(=O)(S)O[C@H]3[C@@H](O)[C@H](n4ccc5c(=O)[nH]c(N)nc54)O[C@@H]3COP(=O)(S)O[C@H]3[C@@H](O)[C@H](n4ccc(=O)[nH]c4=O)O[C@@H]3COP(=O)(S)O[C@H]3[C@@H](O)[C@H](n4ccc5c(=O)[nH]c(N)nc54)O[C@@H]3COP(=O)(S)O[C@H]3[C@@H](O)[C@H](n4cnc5c(N)ncnc54)O[C@@H]3COP(=O)(S)O[C@H]3[C@@H](O)[C@H](n4cnc5c(N)ncnc54)O[C@@H]3CO)[C@H]2O)c(=O)n1` (some centres not stated), the fold change (FC) in experiment [1] is 22.6. Further, the Activity in experiment [2] was 26.2 pg/mL; in experiment [3], 352 pg/mL. For the same compound, in experiment [4], the outcome was inactive. In addition, the outcome in experiment [5] and in experiment [6] was Active.

In the case of `Nc1ccn([C@@H]2O[C@H](CO)[C@@H](OP(=O)(S)OC[C@H]3O[C@@H](n4ccc(=O)[nH]c4=O)[C@H](O)[C@@H]3OP(=O)(S)OC[C@H]3O[C@@H](n4ccc5c(=O)[nH]c(N)nc54)[C@H](O)[C@@H]3OP(=O)(S)OC[C@H]3O[C@@H](n4cnc5c(N)ncnc54)[C@H](O)[C@@H]3OP(=O)(S)OC[C@H]3O[C@@H](n4ccc5c(=O)[nH]c(N)nc54)[C@H](O)[C@@H]3OP(=O)(S)OC[C@H]3O[C@@H](n4cnc5c(N)ncnc54)[C@H](O)[C@@H]3OP(=O)(S)OC[C@H]3O[C@@H](n4cnc5c(N)ncnc54)[C@H](O)[C@@H]3OP(=O)(S)OC[C@H]3O[C@@H](n4ccc5c(=O)[nH]c(N)nc54)[C@H](O)[C@@H]3OP(=O)(S)OC[C@H]3O[C@@H](n4ccc(N)nc4=O)[C@H](O)[C@@H]3OP(=O)(S)OC[C@H]3O[C@@H](n4ccc(=O)[nH]c4=O)[C@H](O)[C@@H]3OP(=O)(S)OC[C@H]3O[C@@H](n4ccc(=O)[nH]c4=O)[C@H](O)[C@@H]3OP(=O)(S)OCC(O)COP(=O)(S)O[C@H]3[C@@H](O)[C@H](n4ccc(=O)[nH]c4=O)O[C@@H]3COP(=O)(S)O[C@H]3[C@@H](O)[C@H](n4ccc(=O)[nH]c4=O)O[C@@H]3COP(=O)(S)O[C@H]3[C@@H](O)[C@H](n4ccc(N)nc4=O)O[C@@H]3COP(=O)(S)O[C@H]3[C@@H](O)[C@H](n4ccc5c(=O)[nH]c(N)nc54)O[C@@H]3COP(=O)(S)O[C@H]3[C@@H](O)[C@H](n4cnc5c(N)ncnc54)O[C@@H]3COP(=O)(S)O[C@H]3[C@@H](O)[C@H](n4cnc5c(N)ncnc54)O[C@@H]3COP(=O)(S)O[C@H]3[C@@H](O)[C@H](n4ccc5c(=O)[nH]c(N)nc54)O[C@@H]3COP(=O)(S)O[C@H]3[C@@H](O)[C@H](n4cnc5c(N)ncnc54)O[C@@H]3COP(=O)(S)O[C@H]3[C@@H](O)[C@H](n4ccc5c(=O)[nH]c(N)nc54)O[C@@H]3COP(=O)(S)O[C@H]3[C@@H](O)[C@H](n4ccc(=O)[nH]c4=O)O[C@@H]3COP(=O)(S)O[C@H]3[C@@H](O)[C@H](n4ccc(N)nc4=O)O[C@@H]3CO)[C@H]2O)c(=O)n1` (some centres not stated), the fold change (FC) in experiment [1] came out at 27.6. Further, the Activity worked out at 818 pg/mL in experiment [2] and 1750 pg/mL in experiment [3]. The outcome in experiment [4] was inactive. The outcome in experiment [5] and in experiment [6] was Active.
